# Measured values taken from ChEMBL document CHEMBL3739271, “Synthesis and evaluation of a series of resveratrol analogues as potent anti-cancer agents that target tubulin” (2015).
# Assays:
# Type in all cases: functional
# [1] = Cytotoxicity against human Hs578T cells by SRB assay; settings: Hs-578T
# Procedure, shortened: (§1)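 NCI 60 human tumor cell line panel, sulforhodamine B (SRB) protein-stain read-out. Compounds were first screened at a single dose of 10^-5 M, and selected compounds were then tested in a five-dose format. GI50 is the drug concentration giving a 50% reduction in net protein increase relative to control cells.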
# MDA-MB-231 = experiment: Cytotoxicity against human MDA-MB-231 cells by SRB assay; procedure, shortened: as §1
# U-251 = experiment: Cytotoxicity against human U251 cells by SRB assay; procedure, shortened: as §1
# ACHN = experiment: Cytotoxicity against human ACHN cells by SRB assay; procedure, shortened: as §1
# [2] = Cytotoxicity against human SF268 cells by SRB assay; settings: SF-268; procedure, shortened: as §1
# CCRF-CEM = experiment: Cytotoxicity against human CCRF-CEM cells by SRB assay; procedure, shortened: as §1
# MCF7 = experiment: Cytotoxicity against human MCF7 cells by SRB assay; procedure, shortened: as §1
# [3] = Cytotoxicity against human UO31 cells by SRB assay; settings: UO-31; procedure, shortened: as §1
# NCI/ADR-RES = experiment: Cytotoxicity against human NCI/ADR-RES cells by SRB assay; procedure, shortened: as §1
# KM12 = experiment: Cytotoxicity against human KM12 cells by SRB assay; procedure, shortened: as §1
# [4] = Cytotoxicity against human HCT15 cells by SRB assay; settings: HCT-15; procedure, shortened: as §1
# SK-MEL-5 = experiment: Cytotoxicity against human SK-MEL-5 cells by SRB assay; procedure, shortened: as §1
# [5] = Cytotoxicity against human SNB19 cells by SRB assay; settings: SNB-19; procedure, shortened: as §1
# [6] = Cytotoxicity against human SF295 cells by SRB assay; settings: SF-295; procedure, shortened: as §1
# K562 = experiment: Cytotoxicity against human K562 cells by SRB assay; procedure, shortened: as §1
# [7] = Cytotoxicity against human OVCAR3 cells by SRB assay; settings: OVCAR-3; procedure, shortened: as §1
# [8] = Cytotoxicity against human HOP62 cells by SRB assay; settings: HOP-62; procedure, shortened: as §1
# [9] = Cytotoxicity against human SNB75 cells by SRB assay; settings: SNB-75; procedure, shortened: as §1
# NCI-H522 = experiment: Cytotoxicity against human NCI-H522 cells by SRB assay; procedure, shortened: as §1
# A498 = experiment: Cytotoxicity against human A498 cells by SRB assay; procedure, shortened: as §1
# M14 = experiment: Cytotoxicity against human M14 cells by SRB assay; procedure, shortened: as §1
# [10] = Cytotoxicity against human SKOV3 cells by SRB assay; settings: SK-OV-3; procedure, shortened: as §1
# [11] = Cytotoxicity against human UACC62 cells by SRB assay; settings: UACC-62; procedure, shortened: as §1
# HT-29 = experiment: Cytotoxicity against human HT-29 cells by SRB assay; procedure, shortened: as §1
# [12] = Cytotoxicity against human HL-60(TB) cells by SRB assay
# Procedure, shortened: (§2)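 NCI 60-cell-line panel using sulforhodamine B protein stain. Initial single-dose screen at 10^-5 M, then five-dose testing. GI50 is the drug concentration giving a 50% reduction in net protein increase relative to control cells.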
# 786-0 = experiment: Cytotoxicity against human 786-0 cells by SRB assay; procedure, shortened: as §1
# A549 = experiment: Cytotoxicity against human A549 cells by SRB assay; procedure, shortened: as §1
# SK-MEL-28 = experiment: Cytotoxicity against human SK-MEL-28 cells by SRB assay; procedure, shortened: as §1
# [13] = Cytotoxicity against human IGROV1 cells by SRB assay; settings: IGROV-1; procedure, shortened: as §2
# MDA-MB-435 = experiment: Cytotoxicity against human MDA-MB-435 cells by SRB assay; procedure, shortened: as §1
# [14] = Cytotoxicity against human COLO205 cells by SRB assay; settings: COLO 205; procedure, shortened: as §1
# [15] = Cytotoxicity against human SW620 cells by SRB assay; settings: SW-620; procedure, shortened: as §1
# [16] = Cytotoxicity against human SF539 cells by SRB assay; settings: SF-539; procedure, shortened: as §1
# SR = experiment: Cytotoxicity against human SR cells by SRB assay; procedure, shortened: as §1
# [17] = Cytotoxicity against human OVCAR4 cells by SRB assay; settings: OVCAR-4; procedure, shortened: as §1
# [18] = Cytotoxicity against human HCC2998 cells by SRB assay; settings: HCC 2998; procedure, shortened: as §1
# MDA-MB-468 = experiment: Cytotoxicity against human MDA-MB-468 cells by SRB assay; procedure, shortened: as §1
# [19] = Cytotoxicity against human HCT116 cells by SRB assay; settings: HCT-116; procedure, shortened: as §1
# [20] = Cytotoxicity against human MOLT4 cells by SRB assay; settings: MOLT-4; procedure, shortened: as §1
# [21] = Cytotoxicity against human RPMI8226 cells by SRB assay; settings: RPMI-8226; procedure, shortened: as §1
# CAKI-1 = experiment: Cytotoxicity against human CAKI-1 cells by SRB assay; procedure, shortened: as §1
# NCI-H23 = experiment: Cytotoxicity against human NCI-H23 cells by SRB assay; procedure, shortened: as §1
# [22] = Cytotoxicity against human LOXIMVI cells by SRB assay; settings: LOX IMVI; procedure, shortened: as §2
# SK-MEL-2 = experiment: Cytotoxicity against human SK-MEL-2 cells by SRB assay; procedure, shortened: as §1
# [23] = Cytotoxicity against human HOP92 cells by SRB assay; settings: HOP-92; procedure, shortened: as §1
structure (smiles),measurement,setting,value
COc1ccc(/C=C/c2cc(OC)cc(OC)c2/C=C(\C#N)c2ccc(OC)cc2)cc1,GI50,[1],680 nM
same,GI50,MDA-MB-231,2780 nM
same,GI50,U-251,640 nM
same,GI50,ACHN,830 nM
same,GI50,[2],4710 nM
same,GI50,CCRF-CEM,750 nM
same,GI50,MCF7,390 nM
same,GI50,[3],810 nM
same,GI50,NCI/ADR-RES,650 nM
same,GI50,KM12,780 nM
same,GI50,[4],650 nM
same,GI50,SK-MEL-5,2280 nM
same,GI50,[5],> 100000 nM
same,GI50,[6],360 nM
same,GI50,K562,430 nM
same,GI50,[7],630 nM
same,GI50,[8],970 nM
same,GI50,[9],470 nM
same,GI50,NCI-H522,240 nM
same,GI50,A498,380 nM
same,GI50,M14,1380 nM
same,GI50,[10],1350 nM
same,GI50,[11],700 nM
same,GI50,HT-29,690 nM
same,GI50,[12],1660 nM
same,GI50,786-0,1720 nM
same,GI50,A549,910 nM
same,GI50,SK-MEL-28,750 nM
same,GI50,[13],2350 nM
same,GI50,MDA-MB-435,240 nM
same,GI50,[14],1240 nM
same,GI50,[15],500 nM
same,GI50,[16],270 nM
same,GI50,SR,910 nM
same,GI50,[17],500 nM
same,GI50,[18],2490 nM
same,GI50,MDA-MB-468,1720 nM
same,GI50,[19],490 nM
same,GI50,[20],4380 nM
same,GI50,[21],1160 nM
same,GI50,CAKI-1,500 nM
COc1ccc(/C=C(\C#N)c2cc(OC)cc(OC)c2)cc1,GI50,[1],310 nM
same,GI50,MDA-MB-231,430 nM
same,GI50,U-251,343 nM
same,GI50,ACHN,530 nM
same,GI50,[2],840 nM
same,GI50,CCRF-CEM,320 nM
same,GI50,MCF7,310 nM
same,GI50,[3],490 nM
same,GI50,NCI-H23,530 nM
same,GI50,NCI/ADR-RES,270 nM
same,GI50,KM12,380 nM
same,GI50,[4],330 nM
same,GI50,SK-MEL-5,270 nM
same,GI50,[5],980 nM
same,GI50,[6],220 nM
same,GI50,K562,310 nM
same,GI50,[7],300 nM
same,GI50,[8],510 nM
same,GI50,[9],290 nM
same,GI50,[22],580 nM
same,GI50,NCI-H522,90 nM
same,GI50,A498,250 nM
same,GI50,M14,280 nM
same,GI50,[10],370 nM
same,GI50,[11],400 nM
same,GI50,HT-29,280 nM
same,GI50,[12],280 nM
same,GI50,786-0,420 nM
same,GI50,A549,380 nM
same,GI50,SK-MEL-28,490 nM
same,GI50,[13],530 nM
same,GI50,MDA-MB-435,170 nM
same,GI50,[14],270 nM
same,GI50,[15],420 nM
same,GI50,[16],220 nM
same,GI50,SR,290 nM
same,GI50,[17],730 nM
same,GI50,SK-MEL-2,880 nM
same,GI50,[18],340 nM
same,GI50,MDA-MB-468,290 nM
same,GI50,[19],330 nM
same,GI50,[20],430 nM
same,GI50,[21],330 nM
same,GI50,CAKI-1,540 nM
COc1ccc(/C=C(\C#N)c2cc(OC)c(OC)c(OC)c2)cc1,GI50,[1],< 10 nM
same,GI50,MDA-MB-231,30 nM
same,GI50,U-251,20 nM
same,GI50,[23],20 nM
same,GI50,ACHN,10 nM
same,GI50,[2],40 nM
same,GI50,CCRF-CEM,30 nM
same,GI50,MCF7,< 10 nM
same,GI50,[3],< 10 nM
same,GI50,NCI-H23,50 nM
same,GI50,NCI/ADR-RES,< 10 nM
same,GI50,KM12,< 10 nM
same,GI50,[4],< 10 nM
same,GI50,SK-MEL-5,10 nM
same,GI50,[5],60 nM
same,GI50,[6],< 10 nM
same,GI50,K562,< 10 nM
same,GI50,[7],< 10 nM
same,GI50,[8],30 nM
same,GI50,[9],< 10 nM
same,GI50,[22],10 nM
same,GI50,NCI-H522,< 10 nM
same,GI50,A498,< 10 nM
same,GI50,M14,10 nM
same,GI50,[10],< 10 nM
same,GI50,[11],< 10 nM
same,GI50,HT-29,< 10 nM
same,GI50,[12],20 nM
same,GI50,786-0,20 nM
same,GI50,A549,10 nM
same,GI50,[13],20 nM
same,GI50,MDA-MB-435,< 10 nM
same,GI50,[14],10 nM
same,GI50,[15],10 nM
same,GI50,[16],< 10 nM
same,GI50,SR,< 10 nM
same,GI50,[17],10 nM
same,GI50,SK-MEL-2,80 nM
same,GI50,[18],40 nM
same,GI50,MDA-MB-468,20 nM
same,GI50,[19],< 10 nM
same,GI50,[20],30 nM
same,GI50,[21],30 nM
COc1ccc(/C=C/c2cc(OC)cc(OC)c2/C=C(\C#N)c2ccccc2OC)cc1,GI50,[1],1340 nM
same,GI50,MDA-MB-231,2830 nM
same,GI50,U-251,2770 nM
same,GI50,ACHN,4250 nM
same,GI50,[2],4180 nM
same,GI50,CCRF-CEM,2240 nM
same,GI50,MCF7,720 nM
same,GI50,[3],3440 nM
same,GI50,NCI/ADR-RES,710 nM
same,GI50,KM12,640 nM
same,GI50,[4],760 nM
same,GI50,SK-MEL-5,2440 nM
same,GI50,[5],8770 nM
same,GI50,[6],2510 nM
same,GI50,K562,430 nM
same,GI50,[7],1380 nM
same,GI50,[8],2790 nM
same,GI50,[9],2280 nM
same,GI50,NCI-H522,250 nM
same,GI50,A498,1370 nM
same,GI50,M14,1140 nM
same,GI50,[10],4730 nM
same,GI50,HT-29,480 nM
same,GI50,[12],580 nM
same,GI50,786-0,3250 nM
same,GI50,A549,3560 nM
same,GI50,SK-MEL-28,4220 nM
same,GI50,[13],5280 nM
same,GI50,MDA-MB-435,280 nM
same,GI50,[14],2280 nM
same,GI50,[15],710 nM
same,GI50,[16],1550 nM
same,GI50,SR,280 nM
same,GI50,[17],3590 nM
same,GI50,SK-MEL-2,2130 nM
same,GI50,[18],5470 nM
same,GI50,MDA-MB-468,1700 nM
same,GI50,[19],1290 nM
same,GI50,[20],3300 nM
same,GI50,[21],2850 nM
same,GI50,CAKI-1,2200 nM
